Laboratory results as given in ChEMBL document CHEMBL1154808, “Synthesis, characterization and biological activities of some new benzo[b]thiophene derivatives” (2010).
Converted amounts (≈) assume the structure as drawn.

How the values were obtained:
Assay type in all cases: functional
[1] = test system: Escherichia coli; assay: Antibacterial activity against Escherichia coli after 16 to 18 hrs by serial dilution method
Outline: (§1)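 Compounds were dissolved in DMF and serially diluted. A standard drop of the prepared culture was added to each dilution, and tubes were incubated for 16–18 h at 37 °C. MIC was read as the highest dilution that stayed clear with no turbidity, determined separately for each organism. Candida albicans was tested by the same procedure.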

[2] = test system: Candida albicans; assay: Antifungal activity against Candida albicans after 16 to 18 hrs by serial dilution method; outline: as §1
[3] = test system: Pseudomonas aeruginosa; assay: Antibacterial activity against Pseudomonas aeruginosa after 16 to 18 hrs by serial dilution method; outline: as §1
[4] = test system: Bacillus subtilis; assay: Antibacterial activity against Bacillus subtilis after 16 to 18 hrs by serial dilution method; outline: as §1
[5] = test system: Staphylococcus aureus; assay: Antibacterial activity against Staphylococcus aureus after 16 to 18 hrs by serial dilution method; outline: as §1

| SMILES | MIC [1] [µg/mL] | MIC [2] [µg/mL] | MIC [3] [µg/mL] | MIC [4] [µg/mL] | MIC [5] [µg/mL] |
| --- | --- | --- | --- | --- | --- |
| Clc1ccccc1OCc1nnc(-c2sc3ccccc3c2Cl)o1 | 6 (≈ 15.9 µM) | 6 (≈ 15.9 µM) | 6 (≈ 15.9 µM) | 6 (≈ 15.9 µM) | 6 (≈ 15.9 µM) |
| CC1=NN(C(=O)c2sc3ccccc3c2Cl)C(=O)/C1=N/Nc1cc(Cl)ccc1Cl | 6 (≈ 12.9 µM) | 6 (≈ 12.9 µM) | 6 (≈ 12.9 µM) | 6 (≈ 12.9 µM) | 12.5 (≈ 26.8 µM) |
| Clc1ccccc1OCc1nnc2sc(-c3sc4ccccc4c3Cl)nn12 | 6 (≈ 13.8 µM) | 6 (≈ 13.8 µM) | 6 (≈ 13.8 µM) | 6 (≈ 13.8 µM) | 6 (≈ 13.8 µM) |
| OC(Cn1cncn1)(Cn1cncn1)c1ccc(F)cc1F [FLUCONAZOLE] | – | 6 (≈ 19.6 µM) | – | – | – |
| Clc1ccc(OCc2nnc(-c3sc4ccccc4c3Cl)o2)c(Cl)c1 | 6 (≈ 14.6 µM) | 6 (≈ 14.6 µM) | 6 (≈ 14.6 µM) | 6 (≈ 14.6 µM) | 6 (≈ 14.6 µM) |
| COc1ccc(-c2cc(-c3ccc(Cl)cc3)n(C(=O)c3sc4ccccc4c3Cl)n2)cc1 | 6 (≈ 12.5 µM) | 6 (≈ 12.5 µM) | 6 (≈ 12.5 µM) | 6 (≈ 12.5 µM) | 6 (≈ 12.5 µM) |
| CC1=NN(C(=O)c2sc3ccccc3c2Cl)C(=O)/C1=N/Nc1ccc(Cl)cc1C | 6 (≈ 13.5 µM) | 6 (≈ 13.5 µM) | 6 (≈ 13.5 µM) | 6 (≈ 13.5 µM) | 6 (≈ 13.5 µM) |
| Cc1ccc(OCc2nnc3sc(-c4sc5ccccc5c4Cl)nn23)cc1 | 6 (≈ 14.5 µM) | 6 (≈ 14.5 µM) | 6 (≈ 14.5 µM) | 6 (≈ 14.5 µM) | 6 (≈ 14.5 µM) |
| CC1=NN(C(=O)c2sc3ccccc3c2Cl)C(=O)/C1=N/Nc1ccc(C)cc1[N+](=O)[O-] | 6 (≈ 13.2 µM) | 6 (≈ 13.2 µM) | 6 (≈ 13.2 µM) | 6 (≈ 13.2 µM) | 6 (≈ 13.2 µM) |
| O=C(c1sc2ccccc2c1Cl)n1nc(-c2ccc([N+](=O)[O-])s2)cc1-c1ccccc1 | 3 (≈ 6.44 µM) | 6 (≈ 12.9 µM) | 6 (≈ 12.9 µM) | 6 (≈ 12.9 µM) | 3 (≈ 6.44 µM) |
| COc1ccc(-c2cc(-c3ccccc3)n(C(=O)c3sc4ccccc4c3Cl)n2)cc1 | 6 (≈ 13.5 µM) | 3 (≈ 6.74 µM) | 6 (≈ 13.5 µM) | 6 (≈ 13.5 µM) | 6 (≈ 13.5 µM) |
| O=C(c1sc2ccccc2c1Cl)n1nc(-c2ccc([N+](=O)[O-])s2)cc1-c1ccc(Cl)cc1 | 6 (≈ 12 µM) | 3 (≈ 6 µM) | 6 (≈ 12 µM) | 6 (≈ 12 µM) | 3 (≈ 6 µM) |
| NC(=O)N/N=C/c1ccc([N+](=O)[O-])o1 [NITROFURAZONE] | 6 (≈ 30.3 µM) | – | 12.5 (≈ 63.1 µM) | 12.5 (≈ 63.1 µM) | 12.5 (≈ 63.1 µM) |
| CC1=NN(C(=O)c2sc3ccccc3c2Cl)C(=O)/C1=N/Nc1ccccc1 | 6 (≈ 15.1 µM) | 6 (≈ 15.1 µM) | 6 (≈ 15.1 µM) | 6 (≈ 15.1 µM) | 6 (≈ 15.1 µM) |
